Source: ChEMBL document CHEMBL1158019, “A new pregnane glycoside from Dioscorea collettii var. hypoglauca” (1999)
Activity calls are given as the source filed them. The rule behind the calls is not given here.

Legend:
[1] = test system: LNCaP; test: Cytotoxicity against human LNCaP cells after 5 days by MTT assay; assay type: functional, cell-based
Procedure, shortened: (§1)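 Cells grown in RPMI 1640 with 10% heat-inactivated FCS, 100 IU/mL penicillin and 100 µg/mL streptomycin. 1000 cells seeded per well; test samples added in fresh medium 24 h later, then 5 days at 37 °C. MTT (2 mg/mL solution) added for 4 h; cells dissolved in DMSO for 10 min; A540 read. Untreated cells taken as 100% survival; IC50 from viability-concentration plots; etoposide positive control.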

[2] = test system: HT-29; test: Cytotoxicity against human HT-29 cells after 5 days by MTT assay; assay type: functional, cell-based; procedure, shortened: as §1
[3] = test system: Pyricularia; test: Morphological deformation in Pyricularia oryzae mycelia; assay type: functional
Procedure, shortened: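 Mycelia germinated from P. oryzae conidia were scored for morphological deformation. The endpoint was the minimum morphological deformation concentration (MMDC), the lowest concentration that produced deformation. Griseofulvin and fusarelin A served as positive controls.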

[4] = test system: MDA-MB-231; test: Cytotoxicity against human MDA-MB-231 cells after 5 days by MTT assay; assay type: functional, cell-based
Procedure, shortened: as §1, with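 “FCS, penicillin/streptomycin” for “FCS, 100 IU/mL penicillin”, “and 5” for “and 100”, “µg/mL insulin.” for “µg/mL streptomycin.”, “min; absorbance read at 540 nm.” for “min; A540 read.”, “cells set” for “cells taken”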

[5] = test system: HCT-15; test: Cytotoxicity against human HCT-15 cells after 5 days by MTT assay; assay type: functional, cell-based; procedure, shortened: as §1
[6] = test system: T47D; test: Cytotoxicity against human T47D cells after 5 days by MTT assay; assay type: functional, cell-based
Procedure, shortened: as §1, with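 “FCS, penicillin/streptomycin” for “FCS, 100 IU/mL penicillin”, “and 5” for “and 100”, “µg/mL insulin.” for “µg/mL streptomycin.”, “min; absorbance read at 540 nm.” for “min; A540 read.”, “cells set” for “cells taken”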

[7] = test system: PC-3; test: Cytotoxicity against human PC-3 cells after 5 days by MTT assay; assay type: functional, cell-based; procedure, shortened: as §1

SMILES	Activity [1]	Activity [2]	Activity [3] [µM]	Activity [4]	Activity [5]	Activity [6]	Activity [7]
CC(=O)[C@H]1[C@@H](OC(=O)CCC(C)CO[C@@H]2O[C@H](CO)[C@@H](O)[C@H](O)[C@H]2O)C[C@H]2[C@@H]3CC=C4C[C@@H](O[C@@H]5O[C@H](CO)[C@@H](O[C@@H]6O[C@@H](C)[C@H](O)[C@@H](O)[C@H]6O)[C@H](O)[C@H]5O[C@@H]5O[C@@H](C)[C@H](O)[C@@H](O)[C@H]5O)CC[C@]4(C)[C@H]3CC[C@@]21C (some centres undefined) [HYPOGLAUCIN G]	inactive	inactive	135	inactive	inactive	inactive	inactive
CC(=O)C1=CC[C@H]2[C@@H]3CC=C4C[C@@H](O[C@@H]5O[C@H](CO)[C@@H](O[C@@H]6O[C@@H](C)[C@H](O)[C@@H](O)[C@H]6O)[C@H](O)[C@H]5O[C@@H]5O[C@@H](C)[C@H](O)[C@@H](O)[C@H]5O)CC[C@]4(C)[C@H]3CC[C@]12C	inactive	inactive	236	inactive	inactive	inactive	inactive
